In ChEMBL document CHEMBL3217582, “Design of symmetrical and nonsymmetrical N,N-dimethylaminopyridine derivatives as highly potent choline kinase alpha inhibitors” (Medchemcomm, 2013):
Calls of active or inactive are those of the source. No cut-off for these calls is given here.

Legend:
[1] = Inhibition of recombinant delta49N CHKA2 (unknown origin) assessed as ADP formation using choline as substrate by enzyme coupled assay; set-up: species or system Homo sapiens
Method in brief: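 Δ49N CHKA2 (20 ng) with 72 µM choline and 450 µM ATP (both at KM) in 100 mM Tris pH 7.5, 100 mM KCl, 10 mM MgCl2. Coupled system: 500 µM PEP, pyruvate kinase, LDH, 250 µM NADH. Inhibitor at varying concentrations. ADP formation followed as NADH loss at 340 nm. IC50 from variable-slope sigmoidal least-squares fit.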

A549 = experiment: Growth inhibition of human A549 cells overexpressing CHKA2 after 72 hrs by sulforhodamine assay; format: functional; conditions: A549, 72 h
Method in brief: (§1)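 A549 (DMEM) or HCT-116 (RPMI-1640) cells in 10% FCS, 37°C, 5% CO2. Cells treated 24 h after seeding with 9 inhibitor concentrations, six replicates, for 72 h. Fixed with 10% TCA, stained with 0.4% SRB, read at 540 nm. GI50 from variable-slope sigmoidal fit of percent-of-control curves.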

HCT-116 = experiment: Growth inhibition of human HCT116 cells overexpressing CHKA2 after 72 hrs by sulforhodamine assay; format: functional; conditions: HCT-116, 72 h; method in brief: as §1
Choline kinase alpha [2] = target: T1, Choline kinase alpha (Homo sapiens, UniProt P35790); experiment: Inhibition of CHKA in human HCT116 cells assessed as [3H]phosphocholine formation using [3H]choline chloride as substrate at 2.4 +/-1 uM incubated for 1 hr prior to substrate addition measured after 1 hr by scintillation counting analysis; format: cell-based; conditions: HCT-116
Method in brief: (§2)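 HCT-116 cells pretreated 1 h with 0.16, 0.8, 4, 20 or 100 µM inhibitor. Then pulsed 1 h with [3H]choline chloride (0.5 µCi/mL). Cells washed in cold PBS and extracted with methanol/chloroform. Choline removed with tetraphenylborate in heptan-4-one. Aqueous phosphocholine counted by liquid scintillation and compared with untreated controls.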
Target sequence in this assay (P35790 whole entry, looked up): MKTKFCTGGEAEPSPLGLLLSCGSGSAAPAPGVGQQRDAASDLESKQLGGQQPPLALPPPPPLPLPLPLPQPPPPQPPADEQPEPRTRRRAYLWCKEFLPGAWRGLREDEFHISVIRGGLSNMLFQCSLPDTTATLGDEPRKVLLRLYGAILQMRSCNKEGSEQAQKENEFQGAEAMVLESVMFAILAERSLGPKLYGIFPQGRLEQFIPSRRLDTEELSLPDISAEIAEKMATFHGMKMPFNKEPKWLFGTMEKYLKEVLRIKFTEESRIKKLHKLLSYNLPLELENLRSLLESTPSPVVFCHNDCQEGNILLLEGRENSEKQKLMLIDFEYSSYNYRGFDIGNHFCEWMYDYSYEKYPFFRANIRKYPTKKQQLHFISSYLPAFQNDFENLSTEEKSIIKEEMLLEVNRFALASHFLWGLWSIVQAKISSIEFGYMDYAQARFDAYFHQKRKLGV

Choline kinase alpha [3] = target: T1, Choline kinase alpha; experiment: Inhibition of CHKA in human HCT116 cells assessed as [3H]phosphocholine formation using [3H]choline chloride as substrate at 6.5 +/-4 uM incubated for 1 hr prior to substrate addition measured after 1 hr by scintillation counting analysis; format: cell-based; conditions: HCT-116; method in brief: as §2
Target sequence in this assay (P35790 whole entry, looked up): as above

Choline kinase alpha [4] = target: T1, Choline kinase alpha; experiment: Inhibition of CHKA in human HCT116 cells assessed as [3H]phosphocholine formation using [3H]choline chloride as substrate incubated for 1 hr prior to substrate addition measured after 1 hr by scintillation counting analysis; format: cell-based, HCT-116; conditions: for inhibition: HCT-116; method in brief: as §2
Homo sapiens [5] = species on record: Homo sapiens; experiment: Mixed inhibition of recombinant delta49N CHKA2 (unknown origin) using choline as substrate by Lineweaver-burk plot analysis in presence of ATP
Homo sapiens [6] = species on record: Homo sapiens; experiment: Competitive inhibition of recombinant delta49N CHKA2 (unknown origin) using 72 uM choline as substrate by Lineweaver-burk plot analysis in presence of 10 uM to 5 mM ATP
Homo sapiens [7] = species on record: Homo sapiens; experiment: Competitive inhibition of recombinant delta49N CHKA2 (unknown origin) using 40 uM to 20 mM choline as substrate by Lineweaver-burk plot analysis in presence of 450 uM ATP

Row | Structure (SMILES) | IC50 [1] [µM] | GI50 (A549) [µM] | GI50 (HCT-116) [µM] | inhibition (Choline kinase alpha [2]) [%] | inhibition (Choline kinase alpha [3]) [%] | EC50 (Choline kinase alpha [4]) [µM] | inhibition (Choline kinase alpha [4]) | inhibition (Homo sapiens [5]) | inhibition (Homo sapiens [6]) | inhibition (Homo sapiens [7])
1 | CN(C)c1cc[n+](CCOCCOCCOCC[n+]2ccc(N(C)C)cc2)cc1 | – | – | > 1000 | – | – | – | – | – | – | –
2 | CN(C)c1cc[n+](CCCCCCCCCC[n+]2ccc(N(C)C)cc2)cc1 | 0.67 | 4.2 | 2.8 | – | – | – | – | – | – | –
3 | CN(C)c1cc[n+](CCCCCCCCC[n+]2ccc(N(C)C)cc2)cc1 | 1.3 | 4 | 2.6 | – | – | – | – | – | – | –
4 | CN(C)c1cc[n+](CCCCCCCCCCCCn2cnc3c(N)ncnc32)cc1 | 0.8 | 5.3 | 4.1 | – | – | – | – | Active | – | –
5 | CN(C)c1cc[n+](CCOCCOCCOCCn2cnc3ccccc32)cc1 | – | – | > 1000 | – | – | – | – | – | – | –

Compounds with a lower GI50 (HCT-116), results first:

Row | IC50 [1] [µM] | GI50 (A549) [µM] | GI50 (HCT-116) [µM] | inhibition (Choline kinase alpha [2]) [%] | inhibition (Choline kinase alpha [3]) [%] | EC50 (Choline kinase alpha [4]) [µM] | inhibition (Choline kinase alpha [4]) | inhibition (Homo sapiens [5]) | inhibition (Homo sapiens [6]) | inhibition (Homo sapiens [7]) | Structure (SMILES)
6 | 5.1 | 1.3 | 0.69 | – | – | – | – | – | – | – | CN(C)c1cc[n+](CCCCCCCCCCCCn2cnc3ccccc32)cc1
7 | 0.15 | 0.33 | 0.29 | > 75 | > 75 | 0.52 | Dose-dependent effect | – | – | – | CN(C)c1cc[n+](CCCCCCCCCCCCCC[n+]2ccc(N(C)C)cc2)cc1
8 | 0.27 | 0.38 | 0.64 | > 75 | > 75 | 1.3 | Dose-dependent effect | – | inactive | Active | CN(C)c1cc[n+](CCCCCCCCCCCC[n+]2ccc(N(C)C)cc2)cc1
9 | 0.29 | 1.6 | 2 | – | – | – | – | – | – | – | CN(C)c1cc[n+](CCCCCCCCCCC[n+]2ccc(N(C)C)cc2)cc1
10 | 2.7 | 3.3 | 2.5 | – | – | – | – | – | – | – | CN(C)c1cc[n+](CCCCCCCC[n+]2ccc(N(C)C)cc2)cc1
